In ChEMBL document CHEMBL4270658, “Synthesis, in vitro and in vivo biological evaluation, COX-1/2 inhibition and molecular docking study of indole-N-acylhydrazone derivatives” (Bioorg Med Chem, 2018):

Assays:
[1] = tested on: Splenocyte; experiment: Immunomodulatory activity in BALB/c mouse splenocytes assessed as inhibition of concanavalin A-induced lymphocyte proliferation by measuring [methyl-3H]-thymidine uptake at 50 uM after 48 hrs; assay type: functional
How it was run: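 BALB/c splenocytes (5×10⁶ cells/well) in DMEM, triplicate, with concanavalin A (2 μg mL⁻¹) ± compound 48 h at 37 °C, 5% CO₂, then 1 μCi [methyl-³H]thymidine for 12 h; inhibition from thymidine uptake relative to control; dexamethasone positive control.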

[2] = Cytotoxicity against mouse J774 macrophages after 72 hrs by Alamar Blue assay; assay type: cell-based

SMILES | inhibition at 50 µM [1] | CC50 at 72 h [2]
Cc1cccc2c(/C=N/NC(=O)CC#N)c[nH]c12 | 52.2% | 146 µM
Cc1ccc2[nH]cc(/C=N/NC(=O)CC#N)c2c1 | 15.4% | 200 µM
N#CCC(=O)N/N=C/c1c[nH]c2ccc(C#N)cc12 | 25.7% | 69.4 µM
N#CCC(=O)N/N=C/c1c[nH]c2ncccc12 | 52.4% | 107 µM
C[C@@H]1C[C@H]2[C@@H]3CCC4=CC(=O)C=C[C@]4(C)[C@@]3(F)[C@@H](O)C[C@]2(C)[C@@]1(O)C(=O)CO [DEXAMETHASONE] | 74.6% | –
N#CCC(=O)N/N=C/c1c[nH]c2cccc([N+](=O)[O-])c12 | 31% | 66 µM
